Source: PubChem BioAssay
HKDC1 inh: inhibitors of human hexokinase HKDC1. inhibition, % at 20 µM. 340,000 tested, 0.16% active. recombinant HKDC1, G6PDH/diaphorase resazurin coupled fluorescence. Q2TB90;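 active means inhibition above about 35% when tested at 20 µM, limit read from the data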;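 further: plate controls were DMSO wells with enzyme for no effect and DMSO wells lacking enzyme for full effect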
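Test system: HK5 enzyme. Quantity: 5 µg/mL HK5 final. Reagent: glucose and ATP substrates. Schedule: 90 min reaction incubation at room temperature, dark. Technique: resazurin-to-resorufin fluorescence via G6PDH and diaphorase coupling, 525/613 nm. Control set: DMSO wells with and without enzyme mix.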
p97 ATPase inh: human p97 ATPase inhibition. P55072. recombinant p97 ATPase, Kinase-Glo ATP luminescence, 3 h. inhibition, % at 8 µM. 220,000 tested, 0.42% active; in the data active means inhibition above about 15%;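 further: 0% = DMSO vehicle and 100% = wells lacking enzyme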
Target sequence (P55072 whole entry, looked up): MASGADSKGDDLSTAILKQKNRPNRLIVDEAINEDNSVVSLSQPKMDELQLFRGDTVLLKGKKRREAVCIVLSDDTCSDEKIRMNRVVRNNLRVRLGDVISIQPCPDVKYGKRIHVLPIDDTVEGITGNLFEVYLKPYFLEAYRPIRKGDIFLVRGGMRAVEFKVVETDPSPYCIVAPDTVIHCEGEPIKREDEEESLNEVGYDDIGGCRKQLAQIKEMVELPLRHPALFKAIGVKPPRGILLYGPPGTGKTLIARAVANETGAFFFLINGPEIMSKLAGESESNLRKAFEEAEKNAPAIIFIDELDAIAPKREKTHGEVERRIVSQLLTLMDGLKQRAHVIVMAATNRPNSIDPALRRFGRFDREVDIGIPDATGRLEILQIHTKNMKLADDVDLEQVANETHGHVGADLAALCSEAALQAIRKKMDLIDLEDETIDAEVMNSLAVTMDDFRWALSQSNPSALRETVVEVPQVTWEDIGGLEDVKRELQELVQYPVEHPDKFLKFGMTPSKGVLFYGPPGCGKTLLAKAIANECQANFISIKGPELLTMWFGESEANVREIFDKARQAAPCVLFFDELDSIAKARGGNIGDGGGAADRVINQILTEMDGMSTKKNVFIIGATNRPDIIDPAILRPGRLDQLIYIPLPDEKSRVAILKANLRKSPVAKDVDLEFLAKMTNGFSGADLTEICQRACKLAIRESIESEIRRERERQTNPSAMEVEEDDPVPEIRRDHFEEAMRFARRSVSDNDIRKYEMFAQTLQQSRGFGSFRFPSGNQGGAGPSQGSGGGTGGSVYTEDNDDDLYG
Diaphorase inh: diaphorase inhibition or chemical oxidation counter-screen; diaphorase resazurin-to-resorufin fluorescence, NADH, 16 min; bacterial (C. kluyveri) enzyme, not human; inhibition, % at 20 µM; 190,000 tested, 0.69% active; AID 1217;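 active means primary screen inhibition at 20 µM above a set limit, cut at about 50% in these data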;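 further: plate controls were DMSO with full reaction for no effect and wells lacking NADH for full effect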
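Benchmarks: positive control wells lacking NADH, neutral wells with DMSO only. System: bacterial diaphorase enzyme (C. kluyveri). Input: 0.14 U/mL diaphorase, enzyme working solution. Detection: resorufin fluorescence, excitation 544 nm, emission 590 nm. Times: 16-min room-temperature incubation before reading.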
G6PDH CS: inhibits Leuconostoc G6PDH, flagging false hits in G6PDH-based assays; Purified L. mesenteroides G6PDH, diaphorase/resazurin coupled fluorescence, 45 min; inhibition, % at 5 µM; 200,000 tested, 0.12% active; in the data active means inhibition above about 50%
UBC9 SUMO inh: SUMOylation inhibition | AID 2006 | 290,000 tested, 0.36% active | P63279 | HTRF SUMOylation assay, SAE1/SAE2 + UBC9, in vitro | inhibition, % at 35 µM; in the data active means inhibition above about 50%, passing the limit was not always enough
HKDC1 act conf: HKDC1 (human) activation, single-dose confirmed; shares compounds with HKDC1 inh; recombinant HKDC1, G6PDH/diaphorase resazurin fluorescence; stronger effect = lower value; inhibition, % at 20 µM; 740 tested, 14% active; AID 504708;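 active means inhibition at or below a set negative limit, negative inhibition meaning the enzyme was activated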
* = called active by the depositor; ? = inconclusive; · = no result shown. Shown are actives, neighbours in structure and some others; about 0.95% of the full set was active somewhere.

SMILES | HKDC1 inh | p97 ATPase inh | Diaphorase inh | G6PDH CS | UBC9 SUMO inh | HKDC1 act conf
Cc1ccc(S(=O)(=O)N(C(=O)c2ccncc2)c2ccc(OC(=O)c3ccncc3)c3ccccc23)cc1 | 31.6 | 6.9 | 32.8 | -14.9 | -5.5 | 15.6
O/C=c1\ccc2cccc3nc(C(F)(F)F)nc1c23 | 40.4* | · | · | · | 19.7 | 21.2
COc1ccc(CCC(=O)N/N=C\c2cccs2)cc1 | -11.7 | -1.6 | 4.8 | -3.8 | 3.9 | ·
Clc1ccc(C2Nc3cccc4cccc(c34)N2)cc1Cl | 5.5 | · | · | · | 9.6 | ·
CCCC(NC(=O)CCc1c(C)c2cc3c(-c4ccccc4)coc3cc2oc1=O)C(=O)O (centres undefined) | -4.7 | · | · | · | 22.5 | ·
Cc1c(C(c2cccc([N+](=O)[O-])c2O)c2c(C)n(C)n(-c3ccccc3)c2=O)c(=O)n(-c2ccccc2)n1C | -7.8 | -2.3 | 4.7 | 2.5 | -3.5 | ·
COc1ccc(OC)c(C2CC(=O)N3CN(c4cccc(Cl)c4)CSC3=C2C#N)c1 (centres undefined) | 2.5 | 3.3 | 46.5 | 6.7 | 16.7 | ·
COc1ccc(/C=N/NC(=O)c2ccc(C)cc2)cc1CN1CCN(c2ccc(F)cc2)CC1 | -0.9 | 2.8 | 13.2 | 0.1 | 7.4 | ·
CC1CCCC(NC(=O)CCn2c(=S)oc3ccccc32)C1C (centres undefined) | -3.9 | 2.6 | · | · | 22.2 | ·
O=C(NCc1ccco1)c1cnn2c(C(F)(F)F)cc(-c3ccccc3)nc12 | 6.2 | 1.4 | 13.7 | -37.4 | 5.3 | ·
O=C1C(=O)c2c(C(=O)c3ccccc3)coc2-c2ccccc21 | 50.8* | 4.1 | 61.9* | 60.7* | 23.2 | 53.2
N#C/C(=C(\O)Cc1ccccc1)c1nc2ccccc2[nH]1 | 4.9 | -5.3 | 3.0 | 1.9 | 31.6 | ·
CC(=O)C1=C(c2ccccc2)N(C(C)=O)n2c(C)nnc2S1 | -314.6 | 3.5 | 11.7 | 5.6 | -8.8 | -125.2*
Cc1cccn2c(=O)c3cc(C(N)=S)c(=N)n(CCCN4CCOCC4)c3nc12 | -53.8 | -0.3 | 18.3 | 1.8 | 11.3 | -12.8
Cc1c(C(=O)Oc2ccc(-c3cnc4ccccc4n3)cc2)cccc1[N+](=O)[O-] | -89.0 | 0.0 | 24.5 | -4.1 | 21.3 | -27.3
O=C(CSc1nc(-c2ccc(F)cc2)nc2c1Cc1ccccc1O2)Nc1ccc(C(=O)O)cc1 | 44.0* | -3.6 | 60.2* | -3.4 | ? | -27.3
Cc1onc(-c2ccccc2)c1C(=O)NNC(=S)NC(=O)/C=C/c1cccs1 | -57.2 | 4.1 | 16.7 | -2.7 | -84.5 | -23.2
Cc1cc(O)c(-c2cc(O)c(C)cc2O)cc1O | 44.7* | 8.8 | · | · | 5.9 | 23.7
COc1ccc(OCC(=O)NNC(=O)Cn2c(=O)cnc3ccccc32)cc1 | -4.1 | · | · | · | · | ·
CCc1nn2c(=O)cc(COc3ccc(/C=C4\C(=N)N5N=C(C)SC5=NC4=O)cc3)nc2s1 | 58.2* | 0.5 | 29.5 | -5.7 | 4.0 | -27.1
O=C1NC(=S)NC(=O)C1=Cc1ccccc1C(=O)O | 7.6 | · | · | · | · | ·
O=C(c1ccco1)N1CCN(C(=O)c2cc(-c3ccncc3)nc3ccc(Br)cc23)CC1 | -0.2 | -7.2 | · | · | · | ·
Cc1sc2ncnc(N3CCC(C(=O)N(CC(C)C)c4nc5ccccc5s4)CC3)c2c1C | -0.3 | · | · | · | · | ·
Cc1cc(NC(=S)NC(=O)c2ccccc2)ccc1-c1cc2ccccc2oc1=O | -47.5 | 2.6 | 15.2 | -2.0 | 5.1 | -13.8
COC(=O)CCC(=O)OC1(C)C(=O)C2=CN(Cc3ccc4c(c3)OCO4)C(c3ccc(OC)cc3)=CC2=C(Br)C1=O (centres undefined) | 39.9* | · | · | · | · | -5.4
SMILES | HKDC1 inh | p97 ATPase inh | Diaphorase inh | G6PDH CS | UBC9 SUMO inh | HKDC1 act conf
CCOc1ccc(-n2c(C)cc(C(=O)CCl)c2C)cc1 | 34.5 | -3.3 | 9.7 | -1.5 | 8.8 | 28.5
O=C(CCl)N1c2ccccc2Sc2c1ccc1ccccc21 | 44.2* | · | · | · | · | 4.8
COc1cc(/C=C2/C(=O)N(c3ccc(C)c(C)c3)N=C2C)cc([N+](=O)[O-])c1O | 7.0 | · | · | · | 12.4 | ·
O=C1C(O)=C(O)C(=O)c2ccccc21 | 1.8 | · | · | · | · | ·
Cc1cc2cc(CN(Cc3cccs3)S(=O)(=O)c3ccc4c(c3)OCCO4)c(=O)[nH]c2cc1C | -47.0 | 4.6 | 6.4 | -16.3 | -12.5 | -16.5
Cc1nnc(SCC(=O)NC(C)(C)C)n1NCc1cccc(Br)c1 | -5.1 | · | · | · | -1.5 | ·
N#Cc1c(SCC(=O)Nc2nc3ccc(Br)cc3s2)sc2c(O)cc(=O)[nH]c12 | 33.8 | · | · | · | 11.5 | 44.9
Cc1ccc2c(c1C)-c1c(ccc(C)c1C)C(=O)C2=O | 38.0* | · | · | · | · | 11.6
CCCC/C=C1/CCC(CN(C)C)C1=O (centres undefined) | 4.7 | · | · | · | · | ·
Cc1cccc(N=C2NN=C(c3c(C)[nH]c4ccccc34)CS2)c1 | -41.0 | 4.7 | 20.3 | 11.0 | 17.3 | -17.7
Cc1cc(C)c2c(=N)c3ccccc3n(CCCCCCCCn3c4ccccc4c(=N)c4c(C)cc(C)nc43)c2n1 | 74.2* | · | · | · | · | 23.4
CCCN(CCC)C(=S)NC(=O)c1ccc(-c2ccccc2)cc1 | -47.6 | -0.6 | 13.5 | 17.1 | 32.9 | -26.5
CCC(C)C(N)C1=NC(C(=O)N[C@@H](CC(C)C)C(=O)N[C@H](CCC(=O)[O-])C(=O)N[C@H](C(=O)N[C@H]2CCCCNC(=O)[C@H](CC(N)=O)NC(=O)[C@@H](CC(=O)[O-])NC(=O)[C@H](Cc3cnc[nH]3)NC(=O)[C@@H](Cc3ccccc3)NC(=O)[C@H]([C@@H](C)CC)NC(=O)[C@@H](CCCN)NC2=O)[C@@H](C)CC)CS1.[Zn+2] (some centres undefined) | 91.6* | · | · | · | · | 74.9
Cc1ccc(NC(=O)c2ccc(S(=O)(=O)N3CCOCC3)cc2)cc1 | -3.7 | · | · | · | -0.6 | ·
COc1ccc(CN2C=C3C(=O)C(C)(OC(=O)C4CCCC4)C(=O)C=C3C=C2c2ccsc2)cc1 (centres undefined) | 35.4* | · | · | · | 6.1 | -18.7
COc1ccc(Sc2ccccc2CN(C)C)cc1OC | 0.1 | 5.7 | 9.8 | 10.4 | 30.3 | ·
N#CC(C#N)=C1SC(=Nc2ccccc2)C(=Nc2ccccc2)N1c1ccccc1 | -85.7 | · | · | · | · | -31.9
O=C(CSC(=S)N1CCCC1)c1cc(Br)cc(Br)c1O | -6.4 | 8.4 | 35.1 | 15.6 | 13.3 | ·
O=C(NCCS(=O)(=O)N1CCN(Cc2ccccc2)CC1)c1ccc(F)cc1 | -7.3 | · | · | · | · | ·
CC1(C)Cc2cccc(OCC(=O)OCC(=O)NCc3ccccc3)c2O1 | -2.9 | · | · | · | 9.8 | ·
CC(=NNC(=S)N1CC2CCC(CC2)C1)c1cccc(C)n1 | -46.5 | · | · | · | · | -51.9*
